In PMC3525873 (British Journal of Pharmacology, 2012):
pIC50: −log10 of the molar value.

Tests used:
Format in all cases: cell-based
RBL-2H3 cells = test: Degranulation assay; conditions: ionomycin 0.4 μM
Method in brief: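 RBL-2H3 cells grown to confluency, washed in RBL-2H3 buffer with 2 mM CaCl2, all incubations at 37°C. Test compound (3 or 10 μM) for 15 min, then ionomycin 0.4 μM final for 30 min. Stopped with 0.4 M glycine (pH 10.7), A405 read. Untreated and 2% triton-lysed cells served as basal/maximal references. n = 3 passages.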

TRPC3 = target: T1, TRPC3 (Homo sapiens, UniProt Q13507); test: Patch-clamp of TRPC3 currents in HEK293 cells transiently expressing TRPC3; conditions: 3 μM pre-incubation, carbachol
T1 sequence (Q13507 74-921 limits assumed): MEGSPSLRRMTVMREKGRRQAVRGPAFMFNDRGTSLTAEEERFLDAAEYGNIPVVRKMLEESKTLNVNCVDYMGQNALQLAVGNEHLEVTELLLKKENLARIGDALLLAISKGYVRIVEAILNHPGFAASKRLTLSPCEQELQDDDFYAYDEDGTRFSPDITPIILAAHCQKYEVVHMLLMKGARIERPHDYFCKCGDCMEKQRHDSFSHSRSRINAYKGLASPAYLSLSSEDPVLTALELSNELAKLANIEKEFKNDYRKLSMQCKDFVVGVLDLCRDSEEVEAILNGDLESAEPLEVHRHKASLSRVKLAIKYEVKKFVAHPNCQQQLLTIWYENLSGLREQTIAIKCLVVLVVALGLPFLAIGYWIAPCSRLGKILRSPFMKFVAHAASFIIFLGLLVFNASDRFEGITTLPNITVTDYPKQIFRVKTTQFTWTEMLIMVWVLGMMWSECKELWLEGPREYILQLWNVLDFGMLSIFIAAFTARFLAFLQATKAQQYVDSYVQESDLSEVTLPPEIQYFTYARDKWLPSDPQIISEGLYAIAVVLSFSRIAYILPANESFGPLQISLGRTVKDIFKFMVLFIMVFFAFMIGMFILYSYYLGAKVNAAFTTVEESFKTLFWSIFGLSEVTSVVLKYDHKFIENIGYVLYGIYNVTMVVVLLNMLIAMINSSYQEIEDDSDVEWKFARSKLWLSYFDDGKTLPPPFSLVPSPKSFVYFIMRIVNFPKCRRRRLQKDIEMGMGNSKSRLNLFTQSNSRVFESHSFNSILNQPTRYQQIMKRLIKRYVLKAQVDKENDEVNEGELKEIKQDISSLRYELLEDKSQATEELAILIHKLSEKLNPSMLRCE

[1] = target: CRAC currents in native RBL-2H3 cells (Rattus norvegicus, UniProt Q5M848); test: Patch-clamp of CRAC currents in native RBL-2H3 cells; conditions: for Effect on CRAC Ca2+ entry-mediating conductance: 3 μM pre-incubation
CRAC currents in native RBL-2H3 cells, sequence (Q5M848 whole entry): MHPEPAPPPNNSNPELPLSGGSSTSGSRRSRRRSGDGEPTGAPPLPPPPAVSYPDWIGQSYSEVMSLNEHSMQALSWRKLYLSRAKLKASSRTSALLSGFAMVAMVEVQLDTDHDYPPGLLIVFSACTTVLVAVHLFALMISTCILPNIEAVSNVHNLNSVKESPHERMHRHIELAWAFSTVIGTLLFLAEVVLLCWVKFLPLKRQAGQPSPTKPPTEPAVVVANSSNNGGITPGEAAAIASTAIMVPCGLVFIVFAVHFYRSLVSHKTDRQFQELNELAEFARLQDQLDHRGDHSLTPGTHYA
Method in brief: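 Whole-cell recording of native RBL-2H3 cells at room temperature. Stores depleted passively by 20 mM EGTA in the Cs-methanesulphonate pipette solution (pH 7.2). Bath contained 20 mM CaCl2 (pH 7.4). Ramps from −90 to +90 mV over 1 s, holding +30 mV. Test compound at 3 μM, pre-incubated or applied acutely. Net current (minus basal) read at −85 mV 300 s after break-in; n ≥ 6 cells.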

NFAT = test: GFP-NFAT translocation in RBL-2H3 cells; conditions: 10 μM, thapsigargin 1 μM then 2 mM Ca2+ re-addition
Method in brief: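 RBL-2H3 cells electroporated with GFP-NFAT (20 μg DNA, 300 V, 275 μF) 12–18 h beforehand, on coverslips. In nominally Ca2+-free buffer, stores depleted with 1 μM thapsigargin for 5 min, then 2 mM CaCl2 added. Test compound at 10 μM in all buffers. Basal taken before depletion. Cells fixed in paraformaldehyde with DAPI-stained nuclei. Nuclear/cytosolic GFP intensity ratio measured; ≥18 cells per condition.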

STIM1/Orai1 = STIM1/Orai1 (Homo sapiens, UniProt Q96D31)
STIM1/Orai1, sequence (Q96D31 whole entry, species assumed): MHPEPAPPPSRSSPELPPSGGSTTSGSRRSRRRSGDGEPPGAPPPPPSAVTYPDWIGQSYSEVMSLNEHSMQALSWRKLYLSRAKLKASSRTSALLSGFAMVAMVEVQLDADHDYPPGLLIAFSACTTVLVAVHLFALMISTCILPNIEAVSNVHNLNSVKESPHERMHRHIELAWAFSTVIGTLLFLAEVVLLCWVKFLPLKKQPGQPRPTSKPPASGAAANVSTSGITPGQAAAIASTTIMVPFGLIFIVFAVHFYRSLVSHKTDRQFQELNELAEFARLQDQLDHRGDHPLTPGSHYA
STIM1/Orai1, sequence (Q13586 23-685 partner, species assumed): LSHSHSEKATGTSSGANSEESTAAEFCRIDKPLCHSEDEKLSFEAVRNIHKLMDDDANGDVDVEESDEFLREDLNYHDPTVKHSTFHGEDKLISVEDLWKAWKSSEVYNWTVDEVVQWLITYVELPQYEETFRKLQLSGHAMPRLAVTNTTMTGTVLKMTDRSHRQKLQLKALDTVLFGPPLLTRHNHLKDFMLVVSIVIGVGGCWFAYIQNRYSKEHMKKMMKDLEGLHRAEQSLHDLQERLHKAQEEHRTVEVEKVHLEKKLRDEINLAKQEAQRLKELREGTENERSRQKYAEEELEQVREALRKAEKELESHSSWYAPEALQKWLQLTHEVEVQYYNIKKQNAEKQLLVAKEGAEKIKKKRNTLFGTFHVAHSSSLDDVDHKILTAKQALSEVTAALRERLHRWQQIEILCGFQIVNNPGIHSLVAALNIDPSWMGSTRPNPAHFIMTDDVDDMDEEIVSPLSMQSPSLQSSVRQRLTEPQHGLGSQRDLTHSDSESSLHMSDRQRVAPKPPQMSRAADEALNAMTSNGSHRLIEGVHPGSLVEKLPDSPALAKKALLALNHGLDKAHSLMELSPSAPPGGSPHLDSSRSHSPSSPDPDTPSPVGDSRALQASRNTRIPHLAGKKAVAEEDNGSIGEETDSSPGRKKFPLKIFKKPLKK
Method in brief: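 Whole-cell recording at room temperature in HEK293 transiently co-expressing CFP-STIM1 and YFP-Orai1. CRAC activated by 20 mM EGTA in the pipette with 10 mM CaCl2 in the bath. Bath then switched to divalent-free solution to carry Na+ current. Test compound (10 μM) applied acutely; current followed over time; n = 4 cells.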

[2] = target: STIM1/Orai1-mediated SOCE (Rattus norvegicus, UniProt Q5M848); test: Fura-2 Ca2+ re-addition, thapsigargin-depleted native RBL-2H3 cells
STIM1/Orai1-mediated SOCE, sequence (Q5M848 whole entry, the tested form may be a part): as the sequence (Q5M848 whole entry) above
Method in brief: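 Native RBL-2H3 cells were loaded with 2 μM Fura-2-AM for 45 min and perfused in Ca2+-free extracellular solution at room temperature. Stores depleted with 1 μM thapsigargin for 5 min. Test compound present ≥5 min before and throughout. Ca2+ entry evoked by 2 mM Ca2+ re-addition; 340/380 nm ratio read (510 nm emission). Inhibition expressed as % of control peak entry. IC50 by 4-parameter logistic fit; 3–5 experiments, 29–80 cells.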

Row | Effect on TRPC3 Ca2+ entry-mediating conductance (TRPC3) | Effect on CRAC Ca2+ entry-mediating conductance [1] | Effect on native CRAC currents upon acute administration ([1]; acute administration, 3 μM, native RBL-2H3 cells) | Effect on divalent-free sodium current through CRAC pore (STIM1/Orai1; 10 μM, divalent-free conditions) | pIC50 [2] | Higher potency in SOCE model than in TRPC3-ROCE model, orders of magnitude ([2]; RBL-2H3 SOCE vs TRPC3 ROCE) | Higher potency in SOCE model than in TRPC3-ROCE model ([2]; ratio of IC50 values, RBL-2H3 SOCE vs TRPC3 ROCE) | Structure (SMILES) | Effect on ionomycin-initiated degranulation (RBL-2H3 cells; 3 μM) | Effect on ionomycin-initiated degranulation (RBL-2H3 cells; 10 μM) | Effect on NFAT translocation (NFAT) | Effect on reconstituted CRAC pore currents upon acute administration (STIM1/Orai1; HEK293 expressing STIM1 and Orai1, passive store depletion with EGTA)
1 | completely eliminated | completely eliminated | rapidly suppresses | affecting sodium influx through it |  |  |  | CCOC(=O)c1cnn(-c2ccc(NC(=O)C(Cl)=C(Cl)Cl)cc2)c1C(F)(F)F [Pyr3, ethyl 1-(4-(2,3,3-trichloroacrylamido)phenyl)-5-(trifluoromethyl)-1H-pyrazole-4-carboxylate] | substantially reduced degranulation | suppressed responses down to basal levels | clearly inhibited NFAT translocation | acutely blocks a reconstituted CRAC pore in a dose-dependent, non-reversible manner
2 | completely eliminated | completely eliminated |  |  | 6.23 | 0.85 OM | sevenfold | Cc1nnsc1C(=O)Nc1ccc(-n2nc(C(F)(F)F)cc2C(F)(F)F)cc1 [Pyr2, N-(4-(3,5-bis(trifluoromethyl)-1H-pyrazole-1-yl)phenyl)-4-methyl-1,2,3-thiadiazole-5-carboxamide] | substantially reduced degranulation | suppressed responses down to basal levels | clearly inhibited NFAT translocation | 
